Calls of active or inactive are those of the source. No cut-off for these calls is given here.
Tests used:
HT-29 = assay: Antiproliferative activity against human HT-29 cells after 72 hrs by MTT assay; assay type: functional, cell-based
How it was run: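 HT29 colon cells grown in RPMI 1640 with 10% FBS, 2 mmol/l glutamine, 1 mmol/l pyruvate and penicillin-streptomycin at 37 °C, 5% CO2. Cells seeded at 4000/well and attached for 24 h. Treated 72 h with 1000 to 0.32 µM (5-fold dilutions), final DMSO <0.1%; DMSO vehicle controls. MTT 0.5 mg/ml for 2 h, solubilized in DMSO, A570 read. Run in quadruplicate.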

NCI-H522 = assay: Antiproliferative activity against human NCI-H522 cells after 72 hrs by MTT assay; assay type: functional, cell-based; settings: NCI-H522, 72 h
IMR-90 = assay: Cytotoxicity against human IMR90 cells after 72 hrs by MTT assay; assay type: cell-based; settings: IMR-90, 72 h
SK-BR-3 = assay: Antiproliferative activity against human SKBR3 cells after 72 hrs by MTT assay; assay type: functional, cell-based; settings: SK-BR-3, 72 h
MCF7 = assay: Antiproliferative activity against human MCF7 cells after 72 hrs by MTT assay; assay type: functional, cell-based; settings: MCF7, 72 h
NCI-H292 = assay: Antiproliferative activity against human NCI-H292 cells after 72 hrs by MTT assay; assay type: functional, cell-based; settings: NCI-H292, 72 h
Bos taurus [1] = species on record: Bos taurus; assay: Inhibition of bovine tubulin polymerization at 25 uM using microtubule-associated protein rich tubulin measured for 20 mins by spectrophotometry
How it was run: (§1)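 Bovine brain MAP-rich tubulin at 2 mg/ml in 80 mM PIPES pH 6.9, 2 mM MgCl2, 0.5 mM EGTA, 5% glycerol. Mixed with compound in DMSO or DMSO control at 37 °C. Polymerization started with GTP (2 µl of 1 mM stock) and followed as absorbance at 340 nm over 20 min.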

[2] = Antiproliferative activity against human MDA468 cells after 72 hrs by MTT assay; assay type: functional, cell-based; settings: MDA-MB-468, 72 h
[3] = Solubility of the compound in RPMI 1640 cell culture medium; assay type: physicochemical
Bos taurus [4] = species on record: Bos taurus; assay: Induction of bovine tubulin polymerization at 5 uM using microtubule-associated protein rich tubulin measured for 20 mins by spectrophotometry; how it was run: as §1
Bos taurus [5] = species on record: Bos taurus; assay: Induction of bovine tubulin polymerization at 2 uM using microtubule-associated protein rich tubulin measured for 20 mins by spectrophotometry; how it was run: as §1
Bos taurus [6] = species on record: Bos taurus; assay: Inhibition of bovine tubulin polymerization using microtubule-associated protein rich tubulin measured for 20 mins by spectrophotometry; how it was run: as §1
Bos taurus [7] = species on record: Bos taurus; assay: Inhibition of bovine tubulin polymerization at 8 uM using microtubule-associated protein rich tubulin at 10 mins by spectrophotometry relative to control; how it was run: as §1
Bos taurus [8] = species on record: Bos taurus; assay: Inhibition of bovine tubulin polymerization at 10 uM using microtubule-associated protein rich tubulin at 10 mins by spectrophotometry relative to control; how it was run: as §1
[9] = Homo sapiens, HT-29, 72 h, read-out: IC50

Structure (SMILES): CC1=C(CC(=O)Nc2ccc(Cl)cc2)c2cc(F)ccc2/C1=C\c1ccc([S+](C)[O-])cc1 (stereo not drawn)
- IC50 (HT-29; [9]): 1700 µM

Structure (SMILES): COc1ccc(C(=O)n2c(C)c(CC(=O)NCCN(C)C)c3cc(OC)ccc32)cc1
- IC50 (HT-29; [9]): 17.8 µM

Structure (SMILES): CC1=C(CC(=O)NCCN(C)C)c2cc(F)ccc2/C1=C\c1ccc2ccccc2c1
- IC50 (HT-29; [9]): 271 µM

Structure (SMILES): CC1=C(CC(=O)NCCCN(C)C)c2cc(F)ccc2/C1=C\c1ccc([S+](C)[O-])cc1 (stereo not drawn)
- IC50 (HT-29; [9]): 465 µM

Structure (SMILES): CCCCCCNC(=O)Cc1c(C)n(C(=O)c2ccc(Cl)cc2)c2ccc(OC)cc12
- IC50 (HT-29; [9]): 1330 µM

Structure (SMILES): CSc1ccc(/C=C2/C(C)=C(CC(=O)NCCN(C)C)c3cc(F)ccc32)cc1
- IC50 (HT-29; [9]): 11.3 µM

Structure (SMILES): COc1ccc2c(c1)c(CC(=O)NCCN(C)C)c(C)n2S(=O)(=O)c1ccccc1
- IC50 (NCI-H522): 14.1 µM
- IC50 (IMR-90): 18.7 µM
- IC50 (SK-BR-3): 6.39 µM
- IC50 (MCF7): 4.88 µM
- IC50 (HT-29; [9]): 7.7 µM
- IC50 (NCI-H292): 4.85 µM
- inhibition (Bos taurus [1]): Active
- IC50 [2]: 15.9 µM

Structure (SMILES): CCCCCCCCNC(=O)CC1=C(C)/C(=C/c2ccc([S+](C)[O-])cc2)c2ccc(F)cc21 (stereo not drawn)
- IC50 (HT-29; [9]): 307 µM

Structure (SMILES): CC1=C(CC(=O)NCCN(C)C)c2cc(F)ccc2/C1=C\c1ccc(Cl)cc1
- IC50 (HT-29; [9]): 12.4 µM

Structure (SMILES): CC1=C(CC(=O)Nc2ccc(C#N)cc2)c2cc(F)ccc2/C1=C\c1ccc([S+](C)[O-])cc1 (stereo not drawn)
- IC50 (HT-29; [9]): 2580 µM

Structure (SMILES): COc1ccc2c(c1)c(CC(=O)O)c(C)n2C(=O)c1ccc(Cl)cc1 [INDOMETHACIN]
- IC50 (HT-29; [9]): 1050 µM

Structure (SMILES): COc1ccc(/C=C2/C(C)=C(CC(=O)NCCN(C)C)c3cc(F)ccc32)cc1
- IC50 (HT-29; [9]): 20 µM

Structure (SMILES): COc1cc(/C=C2/C(C)=C(CC(=O)NCCN(C)C)c3cc(F)ccc32)cc(OC)c1OC
- IC50 (HT-29; [9]): 140 µM

Structure (SMILES): COc1ccc2c(c1)c(CC(=O)NCCCCCNC(=O)Cc1c(C)n(C(=O)c3ccc(Cl)cc3)c3ccc(OC)cc13)c(C)n2C(=O)c1ccc(Cl)cc1
- IC50 (HT-29; [9]): 110 µM

Structure (SMILES): COc1ccc2c(c1)c(CC(=O)NCCN1CCOCC1)c(C)n2C(=O)c1cc(OC)c(OC)c(OC)c1
- IC50 (HT-29; [9]): 611 µM

Structure (SMILES): CC1=C(CC(=O)NCCC(C)C)c2cc(F)ccc2/C1=C\c1ccc([S+](C)[O-])cc1 (stereo not drawn)
- IC50 (HT-29; [9]): 1430 µM

Structure (SMILES): COc1ccc2c(c1)c(CC(=O)NCc1ccc(CNC(=O)Cc3c(C)n(C(=O)c4ccc(Cl)cc4)c4ccc(OC)cc34)cc1)c(C)n2C(=O)c1ccc(Cl)cc1
- solubility [3]: Insoluble
- IC50 (HT-29; ht-29): ND(Insoluble)

Structure (SMILES): COc1ccc2c(c1)c(CC(=O)Nc1ccccc1OC)c(C)n2C(=O)c1ccc(Cl)cc1
- IC50 (HT-29; [9]): 1120 µM

Structure (SMILES): CCCCCCNC(=O)CC1=C(C)/C(=C/c2ccc([S+](C)[O-])cc2)c2ccc(F)cc21 (stereo not drawn)
- IC50 (HT-29; [9]): 53 µM

Structure (SMILES): COc1ccc2c(c1)c(CC(=O)NCCN(C)C)c(C)n2C(=O)c1ccc(Br)cc1
- IC50 (NCI-H522): 10.6 µM
- IC50 (IMR-90): 41.7 µM
- IC50 (SK-BR-3): 4.81 µM
- IC50 (MCF7): 9.53 µM
- IC50 (HT-29; [9]): 13.5 µM
- IC50 (NCI-H292): 3.47 µM
- inhibition (Bos taurus [1]): Active
- IC50 [2]: 2.91 µM

Structure (SMILES): COc1ccc2c(c1)c(CC(=O)NCCN(C)C)c(C)n2C(=O)c1ccc(Cl)cc1
- IC50 (HT-29; [9]): 170 µM

Structure (SMILES): COc1ccc2c(c1)c(CC(=O)NCCN1CCOCC1)c(C)n2C(=O)c1ccc(Br)cc1
- solubility [3]: Insoluble
- IC50 (HT-29; ht-29): ND(Insoluble)

Structure (SMILES): CCCCCC(C)NC(=O)CC1=C(C)/C(=C/c2ccc([S+](C)[O-])cc2)c2ccc(F)cc21 (stereo not drawn)
- IC50 (HT-29; [9]): 2140 µM

Structure (SMILES): COc1ccc2c(c1)c(CC(=O)NCCN(C)C)c(C)n2C(=O)c1ccc2ccccc2c1
- IC50 (HT-29; [9]): 29 µM

Structure (SMILES): COc1ccc(NC(=O)CC2=C(C)/C(=C/c3ccc([S+](C)[O-])cc3)c3ccc(F)cc32)cc1 (stereo not drawn)
- IC50 (HT-29; [9]): 2540 µM

Structure (SMILES): COc1cccc(NC(=O)Cc2c(C)n(C(=O)c3ccc(Cl)cc3)c3ccc(OC)cc23)c1
- IC50 (HT-29; [9]): 1190 µM

Structure (SMILES): CCCCNC(=O)CC1=C(C)/C(=C/c2ccc([S+](C)[O-])cc2)c2ccc(F)cc21 (stereo not drawn)
- IC50 (HT-29; [9]): 124 µM

Structure (SMILES): COc1ccc2c(c1)c(CC(=O)NCCN(C)C)c(C)n2C(=O)c1ccc(OC)c(OC)c1
- IC50 (HT-29; [9]): 44 µM

Structure (SMILES): COc1ccc2c(c1)c(CC(=O)NCCN1CCOCC1)c(C)n2C(=O)c1ccc(OC)c(OC)c1
- solubility [3]: Insoluble
- IC50 (HT-29; ht-29): ND(Insoluble)

Structure (SMILES): COc1ccc2c(c1)c(CC(=O)NCCN1CCCCC1)c(C)n2C(=O)c1ccc(Cl)cc1
- IC50 (HT-29; [9]): 277 µM

Structure (SMILES): COc1ccc2c(c1)c(CC(=O)NCCN1CCCC1)c(C)n2C(=O)c1cc(OC)c(OC)c(OC)c1
- IC50 (HT-29; [9]): 34 µM

Structure (SMILES): CC1=C(CC(=O)NCCN(C)C)c2cc(F)ccc2/C1=C\c1ccc(Br)cc1
- IC50 (HT-29; [9]): 20 µM

Structure (SMILES): COc1ccc2c(c1)c(CC(=O)Nc1ccc(I)cc1)c(C)n2C(=O)c1ccc(Cl)cc1
- IC50 (HT-29; [9]): 52 µM

Structure (SMILES): COc1ccc2c(c1)c(CC(=O)Nc1ccc(Cl)cc1)c(C)n2C(=O)c1ccc(Cl)cc1
- IC50 (HT-29; [9]): 68 µM

Structure (SMILES): CC1=C(CC(=O)O)c2cc(F)ccc2/C1=C\c1ccc([S+](C)[O-])cc1 (stereo not drawn) [SULINDAC]
- IC50 (HT-29; [9]): 1730 µM

Structure (SMILES): COc1ccc2c(c1)c(CC(=O)NCCN1CCCC1)c(C)n2C(=O)c1ccc(Cl)cc1
- IC50 (HT-29; [9]): 38 µM

Structure (SMILES): COc1ccc2c(c1)c(CC(=O)NCCN(C)C)c(C)n2C(=O)c1cc(OC)c(OC)c(OC)c1
- Activity (Bos taurus [4]): Active
- IC50 (NCI-H522): 3 µM
- IC50 (IMR-90): 17.2 µM
- IC50 (SK-BR-3): 4.63 µM
- IC50 (MCF7): 0.9 µM
- Activity (Bos taurus [5]): Active
- inhibition (Bos taurus [6]): Dose-dependent effect
- inhibition (Bos taurus [7]): 20%
- IC50 (HT-29; [9]): 2.7 µM
- IC50 (NCI-H292): 0.51 µM
- inhibition (Bos taurus [1]): Active
- IC50 [2]: 2.87 µM
- inhibition (Bos taurus [8]): 56%

Structure (SMILES): CC1=C(CC(=O)NCCN2CCCC2)c2cc(F)ccc2/C1=C\c1ccc([S+](C)[O-])cc1 (stereo not drawn)
- IC50 (HT-29; [9]): 52 µM

Structure (SMILES): CC1=C(CC(=O)NCCN(C)C)c2cc(F)ccc2/C1=C\c1ccc([S+](C)[O-])cc1 (stereo not drawn)
- IC50 (HT-29; [9]): 47 µM
